Laboratory results taken from ChEMBL document CHEMBL4368903, “Identification of GSK3186899/DDD853651 as a Preclinical Development Candidate for the Treatment of Visceral Leishmaniasis” (J Med Chem, 2019).
In brackets after ≈: the same amount, converted by molar mass.

Tests used:
Leishmania donovani [1] = test: Antileishmanial activity against Leishmania donovani […] in human THP1 cells by intramacrophage assay; format: functional, organism-based; conditions: for EC50: Leishmania donovani, THP-1
[2] = Solubility of compound in fasted simulated intestinal fluid at 1 mg after 4 hrs by HPLC-UV analysis; format: physicochemical; conditions: for solubility at 4 h: fasted simulated intestinal fluid; for solubility: 4 h
Method in brief: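 1 mg solid shaken in 1 mL FaSSIF (3 mM sodium taurocholate, 0.75 mM lecithin, phosphate buffer pH 6.5) at 900 rpm for 4 h at room temperature, then filtered. Supernatant quantified by HPLC-UV against single-point DMSO calibration. Range 1–1000 μg/mL.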

[3] = Kinetic aqueous solubility of the compound in phosphate buffer at pH 7.4 by CLND assay; format: physicochemical; conditions: for solubility kinetic: phosphate buffer, read-out: Kinetic_solubility; for Kinetic_solubility: buffer
Method in brief: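 From 10 mM DMSO stock diluted 1:20 into pH 7.4 PBS, equilibrated 1 h at RT, filtered. Filtrate quantified by calibrated flow-injection CLND. Dynamic range 1–500 μM.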

[4] = Lipophilicity, log D of the compound at pH 7.4 assessed as chromatographic hydrophobicity index; format: physicochemical; conditions: buffer
Method in brief: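 Reversed-phase C18 HPLC with fast acetonitrile gradient. CHI taken from gradient retention time via a calibration line of standards. ChromLogD = 0.0857 × CHI − 2.00.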

Leishmania donovani [5] = test: Antileishmanial activity against Leishmania donovani axenic amastigote; format: functional, organism-based
[6] = Volume of distribution at steady state in BALB/c mouse at 10 mg/kg, po measured up to 24 hrs by UPLC-MS/MS analysis; format: ADME, organism-based; conditions: in vivo
Method in brief: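 Female Balb/c mice (n = 3) were dosed in 10% (v/v) DMSO, 60% PEG 400 and 30% deionized water. Compound in blood was quantified by UPLC-MS/MS, and parameters were derived from the mean blood concentration–time curve.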

[7] = Blood clearance in BALB/c mouse at 10 mg/kg, […] measured up to 24 hrs by UPLC-MS/MS analysis; format: ADME, organism-based; conditions: whole blood
[8] = Fraction unbound in human plasma at 10 ug/ml after 15 mins by UPLC-MS/MS analysis; format: ADME, cell-free
[9] = Oral bioavailability in BALB/c mouse at 10 mg/kg measured up to 24 hrs by UPLC-MS/MS analysis; format: ADME, organism-based; conditions: in vivo
Leishmania donovani [10] = test: Antileishmanial activity against Leishmania donovani LV9 amastigotes infected in BALB/c mouse assessed as suppression of parasite load within liver at 50 mg/kg, po administered bid for 5 days relative to control; format: functional
Method in brief: (§1)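 Female BALB/c mice, 5 per group, infected i.v. with about 2×10^7 L. donovani LV9 amastigotes harvested from infected hamster spleen. Oral dosing starts day 7 post-infection, in 0.5% HPMC/0.4% Tween 80/0.5% benzyl alcohol, or 10% DMSO/60% PEG400/30% water for the 5-day 50 mg/kg regimen. Dosing solutions made fresh daily. Killed day 14 (5-day) or 19 (10-day). Liver smears give LDU (amastigotes/500 nucleated cells × organ weight). Mean LDU compared with vehicle control gives % suppression.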

[11] = AUClast in BALB/c mouse at 10 mg/kg, po measured up to 24 hrs by UPLC-MS/MS analysis; format: ADME, organism-based; parameters: time < 24 hr, dose 10 mg/kg, route oral; conditions: in vivo
Method in brief: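 Female Balb/c mice (n=3) dosed orally in 10% (v/v) DMSO, 60% PEG 400, 30% deionized water. AUC0–last (to last measurement) derived from the mean blood concentration–time curve.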

[12] = Permeability of the compound by artificial membrane permeability assay; format: ADME; conditions: PAMPA; read-out: permeability
HepG2 = test: Cytotoxicity against human HepG2 cells; format: cell-based
[13] = Intrinsic clearance in human liver microsomes at 0.5 uM after 3 to 30 mins in presence of NADPH by UPLC-MS/MS analysis; format: ADME, Microsome
Method in brief: (§2)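 0.5 μM compound with female CD1 mouse or human liver microsomes, started with excess NADPH in 50 mM potassium phosphate pH 7.4. Aliquots at 0, 3, 6, 9, 15 and 30 min quenched in acetonitrile with internal standard. UPLC-MS/MS; rate constant from exponential decay of compound/IS ratio. Verapamil as positive control.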

[14] = Cmax in BALB/c mouse at 10 mg/kg, po measured up to 24 hrs by UPLC-MS/MS analysis; format: ADME, organism-based; parameters: dose 10 mg/kg, route oral; conditions: in vivo
Method in brief: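 Single oral dose to female Balb/c mice (n=3) in 10% DMSO/60% PEG400/30% water. Blood sampled at 0.08–24 h and mixed with two volumes of water. Compound quantified by UPLC-MS/MS. Parameters taken from the mean blood concentration–time curve.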

[15] = Intrinsic clearance in CD1 mouse liver microsomes at 0.5 uM after 3 to 30 mins in presence of NADPH by UPLC-MS/MS analysis; format: ADME, Microsome; method in brief: as §2
[16] = Dissociation constant, pKa of the compound by UV-spectroscopy; format: physicochemical
Method in brief: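 Sirius T3 acid–base titration with UV read-out: 5 μL of 10 mM sample, absorbance over 54 pH values in about 5 min. Methanol cosolvent with Yasuda–Shedlovsky extrapolation used when precipitation occurred.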

THP-1 = test: Cytotoxicity against human THP1 cells; format: cell-based
[17] = Fraction unbound in CD1 mouse plasma at 10 ug/ml after 15 mins by UPLC-MS/MS analysis; format: ADME, cell-free
Leishmania donovani [18] = test: Antileishmanial activity against Leishmania donovani LV9 amastigotes infected in BALB/c mouse assessed as suppression of parasite load within liver at 25 mg/kg, po administered bid for 10 days relative to control; format: functional; method in brief: as §1
Leishmania donovani [19] = test: Antileishmanial activity against Leishmania donovani LV9 amastigotes infected in BALB/c mouse assessed as suppression of parasite load within liver at 100 mg/kg, po administered bid for 5 days relative to control; format: functional; method in brief: as §1
Leishmania donovani [20] = test: Antileishmanial activity against Leishmania donovani LV9 amastigotes infected in BALB/c mouse assessed as suppression of parasite load within liver at 10 mg/kg, po administered bid for 10 days relative to control; format: functional; method in brief: as §1
[21] = Mean AUClast in Sprague-Dawley rat at 10 mg/kg, po measured up to 24 hrs by UPLC-MS/MS analysis; format: ADME, organism-based; parameters: dose 10 mg/kg, time < 24 hr, route oral; conditions: in vivo
Method in brief: (§3)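 Male Sprague–Dawley rats (n=3) given oral gavage as 1% methylcellulose suspension at 10, 100 or 300 mg/kg. Tail-vein blood at 0.25–24 h into K-EDTA, diluted in 0.1N Hepes and stored at −20 °C. Protein precipitation, then LC-MS/MS (range 2.90–2860 ng/mL). AUC0–t by linear up-log down trapezoidal rule.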

[22] = Mean AUClast in Sprague-Dawley rat at 300 mg/kg, po measured up to 24 hrs by UPLC-MS/MS analysis; format: ADME, organism-based; parameters: dose 300 mg/kg, time < 24 hr, route oral; conditions: in vivo; method in brief: as §3
[23] = Mean AUClast in Sprague-Dawley rat at 100 mg/kg, po measured up to 24 hrs by UPLC-MS/MS analysis; format: ADME, organism-based; parameters: dose 100 mg/kg, time < 24 hr, route oral; conditions: in vivo; method in brief: as §3
Leishmania donovani [24] = test: Antileishmanial activity against Leishmania donovani LV9 amastigotes infected in BALB/c mouse assessed as suppression of parasite load within liver at 50 mg/kg, po administered bid for 10 days relative to control; format: functional; method in brief: as §1

COc1nc(N[C@H]2CC[C@H](NS(=O)(=O)CCC(F)(F)F)CC2)nc2[nH]nc(N3CCOCC3)c12
EC50 (Leishmania donovani [1]): 1.26 µM
solubility at 4 h [2]: 53 µg/mL (≈ 104 µM)
solubility kinetic [3]: 311 µM (≈ 158 µg/mL)

O=S(=O)(CCC(F)(F)F)N[C@H]1CC[C@H](Nc2ncc3c(N4CCNCC4)n[nH]c3n2)CC1
EC50 (Leishmania donovani [1]): 31.6 µM
solubility kinetic [3]: 346 µM (≈ 165 µg/mL)
chromatographic logD [4]: 1.6

COc1nc(N[C@H]2CC[C@H](NS(=O)(=O)CC3CCCO3)CC2)nc2[nH]nc(N3CCOCC3)c12 (stereo in doubt; 34)
pEC50 (Leishmania donovani [1]): 5.4
solubility at 4 h [2]: 283 µg/mL (≈ 571 µM)
solubility kinetic [3]: 412 µM (≈ 204 µg/mL)

O=S(=O)(CCC(F)(F)F)N[C@H]1CC[C@H](Nc2ncc3c(C4CCOCC4)n[nH]c3n2)CC1
EC50 (Leishmania donovani [1]): 3.16 µM
solubility kinetic [3]: 35 µM (≈ 16.7 µg/mL)
chromatographic logD [4]: 3.2

CC(C)CC(=O)c1sc(NC2CCCCC2)nc1N
EC50 (Leishmania donovani [5]): 50.1 µM

O=S(=O)(CCC(F)(F)F)N[C@H]1CC[C@H](Nc2ncc3c(-c4cncnc4)n[nH]c3n2)CC1
EC50 (Leishmania donovani [1]): 6.31 µM
solubility kinetic [3]: 11 µM (≈ 5.18 µg/mL)
chromatographic logD [4]: 3

O=S(=O)(CCC(F)(F)F)N[C@H]1CC[C@H](Nc2ncc3c(N4CCCCC4)n[nH]c3n2)CC1
EC50 (Leishmania donovani [1]): 1.58 µM
solubility kinetic [3]: 46 µM (≈ 21.9 µg/mL)
chromatographic logD [4]: 4.4

O=S(=O)(CCC(F)(F)F)N[C@H]1CC[C@H](Nc2ncc3c(-c4ccccn4)n[nH]c3n2)CC1
Vdss [6]: 0.9 L/kg
EC50 (Leishmania donovani [1]): 0.501 µM
CL/F [7]: 4 mL/min/kg
fraction unbound at 0.25 h, 10 ug/ml [8]: 0.08
bioavailability [9]: 44%
Activity (Leishmania donovani [10]): 85%
AUC(0-t) at 24 h [11]: 17400 ng·h/mL
Papp [12]: 44 ×10⁻⁶ cm/s
EC50 (HepG2): > 100 µM
CLH [13]: < 0.5 mL/min/g
Cmax [14]: 1910 ng/mL
CLH [15]: 0.6 mL/min/g
solubility at 4 h [2]: < 1 µg/mL
pKa [16]: 3.2
solubility kinetic [3]: 8 µM (≈ 3.76 µg/mL)
EC50 (THP-1): 50.1 µM
fraction unbound at 0.25 h, 10 ug/ml [17]: 0.13

COc1nc(N[C@H]2CC[C@H](NS(=O)(=O)CC3CCCO3)CC2)nc2[nH]nc(N3CCOCC3)c12 (stereo in doubt; 35)
EC50 (Leishmania donovani [1]): 6.31 µM
solubility [2]: 208 µg/mL (≈ 420 µM)
Kinetic_solubility [3]: 421 µM

CC(C)CS(=O)(=O)N[C@H]1CC[C@H](Nc2ncc3c(N4CCOCC4)n[nH]c3n2)CC1
EC50 (Leishmania donovani [1]): 0.501 µM
Activity (Leishmania donovani [18]): 74%
fraction unbound at 0.25 h, 10 ug/ml [8]: 0.33
Activity (Leishmania donovani [19]): 94%
Activity (Leishmania donovani [20]): 36%
AUC(0-t) at 24 h [21]: 162 ng·h/mL
AUC(0-t) at 24 h [22]: 2380 ng·h/mL
EC50 (HepG2): > 100 µM
CLH [13]: 1.8 mL/min/g
CLH [15]: 0.9 mL/min/g
solubility at 4 h [2]: 9 µg/mL (≈ 20.6 µM)
AUC(0-t) at 24 h [23]: 2960 ng·h/mL
solubility kinetic [3]: 328 µM (≈ 144 µg/mL)
Activity (Leishmania donovani [24]): 97%
EC50 (THP-1): > 50.1 µM
fraction unbound at 0.25 h, 10 ug/ml [17]: 0.37

O=S(=O)(CCC(F)(F)F)N[C@H]1CC[C@H](Nc2ncc3c(N4CCOCC4)n[nH]c3n2)CC1
EC50 (Leishmania donovani [1]): 3.16 µM
solubility at 4 h [2]: 7 µg/mL (≈ 14.7 µM)
pKa [16]: 3.7
solubility kinetic [3]: 259 µM (≈ 124 µg/mL)
chromatographic logD [4]: 3

C[C@@H]1CN(c2n[nH]c3nc(N[C@H]4CC[C@H](NS(=O)(=O)CCC(F)(F)F)CC4)ncc23)CCO1
EC50 (Leishmania donovani [1]): 5.01 µM
solubility at 4 h [2]: 23 µg/mL (≈ 46.8 µM)
solubility kinetic [3]: 52 µM (≈ 25.6 µg/mL)

O=S(=O)(CCC(F)(F)F)N[C@H]1CC[C@H](Nc2ncc3c(N4CCCC4)n[nH]c3n2)CC1
EC50 (Leishmania donovani [1]): 2 µM
solubility kinetic [3]: 12 µM (≈ 5.54 µg/mL)
chromatographic logD [4]: 4

CC1COCCN1c1n[nH]c2nc(N[C@H]3CC[C@H](NS(=O)(=O)CCC(F)(F)F)CC3)ncc12 (stereo in doubt; 37)
EC50 (Leishmania donovani [1]): 2 µM
solubility [2]: 118 µg/mL (≈ 240 µM)
Kinetic_solubility [3]: >= 292 uM

CC1COCCN1c1n[nH]c2nc(N[C@H]3CC[C@H](NS(=O)(=O)CCC(F)(F)F)CC3)ncc12 (stereo in doubt; 36)
pEC50 (Leishmania donovani [1]): 5.6
solubility at 4 h [2]: 88 µg/mL (≈ 179 µM)
solubility kinetic [3]: ≥ 310 µM

CC(C)Cc1n[nH]c2nc(N[C@H]3CC[C@H](NC(=O)Cc4ccccc4)CC3)ncc12
EC50 (Leishmania donovani [1]): > 50.1 µM
EC50 (HepG2): 50.1 µM
CLH [13]: 1.9 mL/min/g
CLH [15]: 9.5 mL/min/g
EC50 (THP-1): > 50.1 µM
